Data reported in paper PMC12830962 (Nature Communications, 2025).
Ends that are not written are not given here. * marks the point of attachment. Biotin = O=C1N[C@H]2[C@H](CS[C@H]2CCCCC(=O)*)N1; Ahx = NCCCCCC(=O)O

T1: Gal4-PPARα (PPARα-LBD) (Homo sapiens, UniProt Q07869)
T1 sequence (Q07869 239-466 limits assumed): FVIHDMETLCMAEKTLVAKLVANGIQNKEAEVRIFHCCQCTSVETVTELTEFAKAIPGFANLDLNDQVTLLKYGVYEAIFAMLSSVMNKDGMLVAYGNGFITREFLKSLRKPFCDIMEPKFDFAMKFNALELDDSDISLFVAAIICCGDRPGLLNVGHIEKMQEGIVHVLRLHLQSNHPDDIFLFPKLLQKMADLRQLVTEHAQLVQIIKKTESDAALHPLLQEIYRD

T2: His-hPPARγ-LBD (PPARγ2 residues 231–505) (human, UniProt P37231-1 231-505)
T2 sequence (looked up): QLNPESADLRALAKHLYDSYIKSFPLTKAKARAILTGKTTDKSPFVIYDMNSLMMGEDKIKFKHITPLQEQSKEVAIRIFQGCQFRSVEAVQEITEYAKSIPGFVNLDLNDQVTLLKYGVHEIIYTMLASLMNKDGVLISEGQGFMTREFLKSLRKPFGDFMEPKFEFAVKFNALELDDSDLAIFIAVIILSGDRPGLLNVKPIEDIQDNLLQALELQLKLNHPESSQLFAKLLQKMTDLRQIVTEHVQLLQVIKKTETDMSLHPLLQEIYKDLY


Legend:
[1] = system: human adipocytes from a type 2 diabetic donor (PT5022); test: Glucose uptake assay, adipocytes from type 2 diabetic donor; assay type: cell-based; settings: 100 nM insulin
Summary of the method: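 Adipocytes from a type 2 diabetic donor were differentiated from preadipocytes and exposed on day 7 to test compound in DMEM with 0.2% BSA for 24 h. Uptake was read by luminescence (Glucose Uptake-Glo).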

Gal4-PPARα (PPARα-LBD) = molecular target: T1, Gal4-PPARα (PPARα-LBD); test: Gal4-PPARα LBD::UAS-luciferase reporter cotransfection assay in HEK293T cells; assay type: cell-based; settings: 1 μΜ compound
Summary of the method: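 HEK293T cells were seeded at 3.3 × 10^6 per 10-cm plate. After 24 h they were PEI-transfected with 8 μg total DNA, Gal4-PPAR LBD plasmid and UAS-luciferase reporter at 1:1. After a further 24 h, cells were replated at 10,000 cells/well in 384-well plates, left 3 h, then given test compound or DMSO for 18 h. Luciferase was read with Britelite Plus.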

[2] = molecular target: T2, His-hPPARγ-LBD (PPARγ2 residues 231–505); test: AlphaScreen or HTRF

Molecule | insulin-stimulated glucose uptake compared to DMSO [1] | PPARα activation compared to that observed with GW7647 treatment (Gal4-PPARα (PPARα-LBD)) | binding result [2]
CN(CCOc1ccc(CC2SC(=O)NC2=O)cc1)c1ccccn1 (stereo not shown) [Rosi, rosiglitazone] | significantly enhanced | – | –
Cc1c(C)n(Cc2cccc(OC(C)(C)C(=O)O)c2)c2ccc(C(=O)N[C@@H](C)c3ccc(C(C)(C)C)cc3)cc12 [SR10171] | significantly enhanced | ~ 45% | –
{Biotin-Ahx}-LTERHKILHRLLQEGSPSD [biotin-Ahx-SRC1-2 coactivator peptide] | – | – | binds
